Activity calls are given as the source filed them. The calls are words filed in the database; no cut-off is given here.
Experiments:
N9 [1] = assay: Antiinflammatory activity against mouse N9 cells assessed as inhibition of LPS/IFN-gamma-induced TNFalpha generation treated 1 hr before LPS challenge assessed after 24 hrs; format: functional, cell-based
Outline: (§1)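 TNF-α release assay. Cells were pretreated with compound at 37 °C for 1 h and then stimulated for 24 h. N9 microglia were in Iscove's medium with 2% heat-inactivated FCS at 8×10^4 cells/well and were stimulated with LPS 10 μg/mL. RAW 264.7 cells were in DMEM with 5% FCS at 2×10^5 cells/well and were stimulated with LPS 1 μg/mL. Medium was stored at -70 °C until assay.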

Mus musculus = species: Mus musculus; assay: Antiinflammatory activity against mouse […] cells assessed as inhibition of LPS-induced TNFalpha generation treated 1 hr before LPS challenge assessed after 24 hrs; format: functional, cell-based; outline: as §1
[2] = Antiinflammatory activity against mouse […] cells assessed as inhibition of LPS-induced nitrite accumulation at 3 uM treated 1 hr before LPS challenge assessed after 24 hrs; format: functional
Outline: (§2)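 RAW 264.7 macrophages were plated at 2×10^5 cells/well in DMEM with 5% FCS and adhered overnight. They were pretreated 1 h at 37 °C with compound or 0.5% DMSO vehicle, then stimulated with E. coli 0111:B4 LPS 1 μg/mL for 24 h. Medium nitrite was read by Griess reaction (10 min at RT, A550) against an NaNO₂ standard. Mean ± s.e.m., n=3; IC50 from concentration–response.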

[3] = Antiinflammatory activity against mouse […] cells assessed as inhibition of LPS-induced nitrite accumulation at 10 uM treated 1 hr before LPS challenge assessed after 24 hrs; format: functional; outline: as §2
[4] = Antiinflammatory activity against mouse […] cells assessed as inhibition of LPS-induced nitrite accumulation at 30 uM treated 1 hr before LPS challenge assessed after 24 hrs; format: functional; outline: as §2
[5] = Antiinflammatory activity against mouse […] cells assessed as inhibition of LPS-induced nitrite accumulation treated 1 hr before LPS challenge assessed after 24 hrs; format: functional, cell-based; outline: as §2
N9 [6] = assay: Antiinflammatory activity against mouse N9 cells assessed as inhibition of LPS/IFN-gamma-induced nitrite accumulation at 10 uM treated 1 hr before LPS challenge assessed after 24 hrs
N9 [7] = assay: Antiinflammatory activity against mouse N9 cells assessed as inhibition of LPS/IFN-gamma-induced nitrite accumulation at 30 uM treated 1 hr before LPS challenge assessed after 24 hrs
[8] = Antiinflammatory activity against mouse […] cells assessed as inhibition of LPS-induced nitrite accumulation at 0.1 mM treated 1 hr before LPS challenge assessed after 24 hrs; format: functional
Outline: (§3)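 RAW 264.7 cells in DMEM with 5% FCS seeded at 2×10^5 cells/well and allowed to adhere overnight. Pretreated 1 h at 37 °C with compound or 0.5% DMSO (final), then stimulated with 1 μg mL⁻¹ E. coli 0111:B4 LPS for 24 h. Medium nitrite measured by Griess reaction (absorbance 550 nm) using an NaNO₂ standard curve. Mean ± s.e.m., n=3.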

[9] = Antiinflammatory activity against mouse […] cells assessed as inhibition of LPS-induced nitrite accumulation at 0.3 mM treated 1 hr before LPS challenge assessed after 24 hrs; format: functional; outline: as §3
[10] = Antiinflammatory activity against mouse […] cells assessed as inhibition of LPS-induced nitrite accumulation at 1 mM treated 1 hr before LPS challenge assessed after 24 hrs; format: functional; outline: as §3
N9 [11] = assay: Antiinflammatory activity against mouse N9 cells assessed as inhibition of LPS/IFN-gamma-induced nitrite accumulation treated 1 hr before LPS challenge assessed after 24 hrs

IC50 [5] [µM] | Compound | Activity (N9 [1]) | Activity (Mus musculus) | inhibition at 3 µM [2] [%] | inhibition at 10 µM [3] [%] | inhibition at 30 µM [4] [%] | inhibition at 10 µM (N9 [6]) [%] | inhibition at 30 µM (N9 [7]) [%] | inhibition at 100 µM [8] [%] | inhibition at 300 µM [9] [%] | inhibition at 1000 µM [10] [%] | IC50 (N9 [11]) [µM]
27.1 | COc1cc2c(O[C@@H]3OC[C@](O)(CO[C@@H]4OC[C@@H](O)[C@H](O)[C@H]4O)[C@H]3O[C@@H]3OC[C@H](O)[C@H](O)[C@H]3O)c3c(c(-c4ccc5c(c4)OCO5)c2cc1OC)C(=O)OC3 [CILIATOSIDE A] | inactive | inactive | 22 | 18.7 | 11.9 | 46.7 | 37.9 | – | – | – | –
29.4 | COc1cc2c(O[C@@H]3OC[C@](O)(CO[C@@H]4OC[C@@H](O)[C@H](O)[C@H]4O)[C@H]3O[C@@H]3OC[C@H](O)[C@H](O[C@@H]4OC[C@](O)(CO)[C@H]4O)[C@H]3O)c3c(c(-c4ccc5c(c4)OCO5)c2cc1OC)C(=O)OC3 [CILIATOSIDE B] | inactive | inactive | 20.7 | 20.5 | 12.4 | 42.8 | 36.5 | – | – | – | –

Compound | IC50 [5] [µM] | Activity (N9 [1]) | Activity (Mus musculus) | inhibition at 3 µM [2] [%] | inhibition at 10 µM [3] [%] | inhibition at 30 µM [4] [%] | inhibition at 10 µM (N9 [6]) [%] | inhibition at 30 µM (N9 [7]) [%] | inhibition at 100 µM [8] [%] | inhibition at 300 µM [9] [%] | inhibition at 1000 µM [10] [%] | IC50 (N9 [11]) [µM]
COC(=O)[C@@H](N)CCCNC(=N)N[N+](=O)[O-] [L-NAME] | 510 | – | – | – | – | – | – | – | 16.8 | 15.6 | 6.6 | 630

Source: ChEMBL document CHEMBL1155633, “New lignan glycosides with potent antiinflammatory effect, isolated from Justicia ciliata” (J Nat Prod, 2000)
